Among the data in ChEMBL document CHEMBL1138580, “Natural polyprenylated benzophenones inhibiting cysteine and serine proteases” (Eur J Med Chem, 2009) are IC50 and inhibition values, retold here.

SMILES strings stand for the structures. Active and inactive are the calls of the source. No cut-off for these calls is given here.

The target of one experiment is T1, Papain (Carica papaya, UniProt P00784).
T1 sequence (P00784 whole entry): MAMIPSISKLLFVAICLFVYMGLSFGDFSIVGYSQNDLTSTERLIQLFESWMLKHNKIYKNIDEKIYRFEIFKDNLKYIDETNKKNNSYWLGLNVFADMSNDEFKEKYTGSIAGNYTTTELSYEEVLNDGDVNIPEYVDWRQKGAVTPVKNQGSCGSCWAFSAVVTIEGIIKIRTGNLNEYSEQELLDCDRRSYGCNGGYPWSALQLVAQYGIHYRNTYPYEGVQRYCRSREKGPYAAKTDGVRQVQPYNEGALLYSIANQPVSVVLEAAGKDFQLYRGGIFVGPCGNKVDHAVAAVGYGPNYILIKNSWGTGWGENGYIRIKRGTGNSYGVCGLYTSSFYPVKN
The experiment in a line: Inhibition of Carica papaya papain by spectrofluorimetry. Summed up:
(§1)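 Enzyme (papain and CatB DTT 10 mM-activated; trypsin not) incubated 5 min at 25 °C with DMSO-dissolved inhibitor, five concentrations; Z-FR-AMC started reaction, AMC ex 380/em 460 nm. Papain: phosphate 50 mM pH 6.8, EDTA 1.0 mM, 7.8 nM. CatB: Tris–HCl 50 mM pH 7.5, EDTA 5 mM, 1.0 nM. Trypsin: Tris–HCl pH 7.5, CaCl2 10 mM, 56.1 nM. IC50 from time-course dose–response; triplicate.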

The nature of experiment [1]: Inhibition of trypsin by spectrofluorimetry.
The target in the next experiment is Cathepsin B (Homo sapiens, UniProt P07858). The experiment in a line: Inhibition of cathepsin B by spectrofluorimetry. Summed up:
as §1

For experiment [2], the target named is T2, Papain (Carica papaya) (UniProt P00784).
T2 sequence (whole entry): T1 sequence (P00784 whole entry)
The experiment in a line: Inhibition of Carica papaya papain assessed as residual enzyme activity at 9 uM after 30 mins.

Experiment [3] in a line: Inhibition of trypsin assessed as residual enzyme activity at 10 uM after 30 mins.
Experiment [4] deals with T2, Papain (Carica papaya). The experiment in a line: Inhibition of Carica papaya papain at 50 uM preincubated for 5 mins before addition of increasing concentration of substrate Z-FR-AMC.
Experiment [5] in a line: Inhibition of trypsin at 50 uM preincubated for 5 mins before addition of increasing concentration of substrate Z-FR-AMC.
Experiment [6] deals with T2, Papain (Carica papaya). As to the kind of experiment: Inhibition of Carica papaya papain at 50 uM preincubated before DTT addition by fluorescence measurement.
For a further experiment, the target named is T3, Cathepsin G (Homo sapiens, UniProt P08311).
T3 sequence (P08311 whole entry): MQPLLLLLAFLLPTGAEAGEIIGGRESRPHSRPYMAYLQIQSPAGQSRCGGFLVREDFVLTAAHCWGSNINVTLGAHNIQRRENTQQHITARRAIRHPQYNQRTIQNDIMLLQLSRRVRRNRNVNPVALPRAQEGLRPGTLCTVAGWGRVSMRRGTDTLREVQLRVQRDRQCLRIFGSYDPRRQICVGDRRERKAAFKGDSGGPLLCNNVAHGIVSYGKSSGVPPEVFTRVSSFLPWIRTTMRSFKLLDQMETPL
The experiment in a line: Inhibition of cathepsin G by spectrofluorimetry.

The target of experiment [7] is T2, Papain (Carica papaya). The conditions noted are these: 0.2 uM.
Experiment [8] concerns the target T2, Papain (Carica papaya). The conditions noted are these: 0.5 uM.

For `CC(C)=CC[C@H]1C[C@@]2(CC=C(C)C)C(=O)C(C(=O)c3ccccc3)=C(O)[C@H](C2=O)C1(C)C` [GARCINIAPHENONE], the IC50 at Papain is 131 µM; in experiment [1] it was 104 µM; at Cathepsin B it was 103 µM. In addition, the inhibition entry (on Papain (Carica papaya) [2]; in [3]) was “Active” in each case. Further, the inhibition entry (at Papain (Carica papaya) [4]; in experiment [5]; at Papain (Carica papaya) [6]) was “inactive” each time.
As to `CC(C)=CCC[C@]1(C)[C@@H](CC=C(C)C)C[C@]2(CC=C(C)C)C(=O)[C@@]1(CC=C(C)C)C(=O)C(C(=O)c1ccc(O)c(O)c1)=C2O` [GUTTIFERONE A], the IC50 at Papain was 1.9 µM; at Cathepsin B, 2.1 µM; on Cathepsin G, 2.7 µM. In addition, the inhibition entry at Papain (Carica papaya) [2], at Papain (Carica papaya) [4] and on Papain (Carica papaya) [6] was “Active” throughout.
With `O=C(c1ccccc1O)c1ccc(O)cc1O`, the IC50 was determined as 693 µM against Papain, 301 µM in experiment [1] and 198 µM on Cathepsin B. The inhibition result (at Papain (Carica papaya) [4]; in [5]; at Papain (Carica papaya) [6]) was “inactive” throughout.
`O=C(c1ccccc1)c1ccccc1` [BENZOPHENONE]: the IC50 came out at 3460 µM at Papain, 3470 µM in [1] and 289 µM against Cathepsin B. Also, the inhibition result (on Papain (Carica papaya) [4]; in experiment [5]; on Papain (Carica papaya) [6]) was “inactive” each time.
Compound `CC(=O)N[C@@H](CC(C)C)C(=O)N[C@@H](CC(C)C)C(=O)N[C@H](C=O)CCCNC(=N)N` [LEUPEPTIN] yielded an IC50 against Cathepsin B of 0.047 µM.
`CC(C)C[C@H](NC(=O)[C@H]1O[C@@H]1C(=O)O)C(=O)NCCCCN=C(N)N` [E-64] yielded an IC50 against Papain of 0.047 µM. In addition, the inhibition entry at Papain (Carica papaya) [7] and at Papain (Carica papaya) [8] was “Active” in each case.

By IC50 is commonly meant the concentration that inhibits the measured activity by half. Read a high IC50 as a need for much substance.
